# Source: PubChem BioAssay
# TAAR1 agonist: agonists of human TAAR1. activation, % at 3 µM. Q96RJ0. CHO RD-HGA16 TAAR1, Fluo-8 calcium fluorescence; vehicle wells 0%, saturating PEA agonist 100%. actives 0.99% (n = 360,000);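 active = activation above the mean activation of all test compounds in the run plus 3 SD, cut at about 38% in these data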
# Target sequence (Q96RJ0 whole entry, looked up): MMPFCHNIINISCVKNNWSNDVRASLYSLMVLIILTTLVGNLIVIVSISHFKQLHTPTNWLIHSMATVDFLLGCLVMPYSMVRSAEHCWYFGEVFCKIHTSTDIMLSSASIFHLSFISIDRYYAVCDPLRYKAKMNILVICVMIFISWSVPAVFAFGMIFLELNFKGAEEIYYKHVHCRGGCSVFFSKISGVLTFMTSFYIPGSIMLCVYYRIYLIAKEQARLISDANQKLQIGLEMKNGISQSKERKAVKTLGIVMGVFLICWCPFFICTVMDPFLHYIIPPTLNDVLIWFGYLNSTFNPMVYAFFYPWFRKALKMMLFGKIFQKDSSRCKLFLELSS
#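 Test system: RD-HGA16 (CHO) cells co-expressing Gα16 and hTAAR1 / Benchmarks: DMSO vehicle as 0%, PEA at EC100 as 100% / Repeats: no replicates (n 1) / Measure: % activation from peak over basal fluorescence ratio, DMSO-to-PEA scaled / Timing: 17-24 h plating, Fluo-8 75 min 37 °C, 30 min RT / Technique: kinetic Fluo-8 calcium fluorescence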
# OXTR potentiator: potentiators of human oxytocin receptor. activation, % at 3 µM. CHO-OTR cells, Fluo-8 calcium fluorescence, potentiator mode; 0% = oxytocin EC15, 100% = EC100. P30559. actives 0.061% (n = 320,000);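 active = activation above that plate's cutoff, the mean activation of tested compounds plus 3 SD, cut at about 6.6% in these data, passing the limit was not always enough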
# Target sequence (P30559 whole entry, looked up): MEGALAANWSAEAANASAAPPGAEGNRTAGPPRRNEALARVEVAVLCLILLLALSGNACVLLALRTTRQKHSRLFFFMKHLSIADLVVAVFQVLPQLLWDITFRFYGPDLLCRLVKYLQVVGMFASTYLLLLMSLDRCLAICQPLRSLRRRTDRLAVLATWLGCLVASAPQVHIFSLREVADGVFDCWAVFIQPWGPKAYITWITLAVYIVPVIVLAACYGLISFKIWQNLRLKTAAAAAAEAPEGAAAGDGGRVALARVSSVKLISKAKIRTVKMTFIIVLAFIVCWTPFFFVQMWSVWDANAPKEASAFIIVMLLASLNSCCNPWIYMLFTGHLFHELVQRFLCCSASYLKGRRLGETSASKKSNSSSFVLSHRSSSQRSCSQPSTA
#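 Assay system: CHO cell line stably expressing human OTR. Reagent: EC15 oxytocin agonist. Dosing: single dose, 3.0 µM nominal final compound concentration. Timing: compound 6 min at room temperature before oxytocin, 100 s read. Signal: kinetic Fluo-8 calcium fluorescence. Controls: oxytocin EC15 low and EC100 high.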
# OXTR ag: human OXTR agonism; P30559; CHO-OTR cells, Fluo-8 calcium fluorescence; normalized: DMSO 0%, oxytocin 100%; activation, % at 3 µM; actives 0.32% (n = 320,000);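 active = activation above the mean of all tested compounds plus 3 SD, cutoff set per screening run, cut at about 20% in these data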;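 also: peak over basal fluorescence ratio from a 100 s FLIPR kinetic read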
# TAAR1 antag: antagonists of human TAAR1; actives 1.5% (n = 360,000); AID 624466; CHO RD-HGA16 TAAR1, Fluo-8 calcium fluorescence, antagonist; inhibition, % at 3 µM;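 active = inhibition above a per-plate cutoff, the mean inhibition of test compounds on that plate plus 3 SD, cut at about 49% in these data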
#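 Test system: hTAAR1-expressing CHO RD-HGA16 cells, Gα16-coupled; Probe or stimulus: EC80 β-phenethylamine stimulus; Compound dosing: single nominal final test compound concentration of 3 µM; Timing: 140 s kinetic read after compound, 140 s after agonist; Signal: Fluo-8 calcium-sensitive fluorescence; Measure: % inhibition of agonist calcium response; Controls: DMSO and EC80 PEA controls.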
# V1aR counter: activates human V1a receptor in oxytocin agonist counter-screen. activation, % at 3 µM. P37288. CHO-V1R cells, Fluo-8 calcium fluorescence, agonist mode; 0% DMSO, 100% 3 nM vasopressin. actives 0.25% (n = 320,000);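 active = activation above the mean activation of all tested compounds plus 3 SD, per screening run, cut at about 20% in these data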;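 also: signal is peak over basal fluorescence ratio across a 100 second FLIPR read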
# nonsel antag count: nonselective antagonist in TAAR1 antagonist counter-screen; shares compounds with TAAR1 antag; counterscreen cell line, calcium fluorescence, antagonist mode; inhibition, % at 3 µM; actives 77% (n = 2,400); in the data active = inhibition above about 22%;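 also: CHO-Ga16 host cells stimulated with ATP at an EC80 level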
# TAAR1 ant conf: human TAAR1 antagonism, confirmed; shares compounds with TAAR1 antag; TAAR1-expressing cells, fluorescence antagonist read-out; inhibition, % at 3 µM; actives 40% (n = 2,400); in the data active = inhibition above about 49%;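 also: CHO-Ga16 host cells challenged with agonist PEA near its EC80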
# Ga16 ag counter: nonselective Ga16 agonist in TAAR1 antagonist counter-screen; shares compounds with TAAR1 antag; Ga16-expressing cells, calcium fluorescence, agonist counterscreen; activation, % at 3 µM; actives 18% (n = 2,400); AID 651953; in the data active = activation above about 12%
# TAAR1 ag count: activates human TAAR1 in antagonist counter-screen | AID 651955 | shares compounds with TAAR1 antag | actives 2% (n = 2,400) | hTAAR1 cell line, fluorescence activation, agonist mode | activation, % at 3 µM; in the data active = activation above about 37%;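 also: CHO cells stably expressing TAAR1 with calcium dye readout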
# A number is an active result; i = inactive; nt = no result shown. The list is not random: actives were taken first. Their share in the collection is about 2.3%.
SMILES,TAAR1 agonist,OXTR potentiator,OXTR ag,TAAR1 antag,V1aR counter,nonsel antag count,TAAR1 ant conf,Ga16 ag counter,TAAR1 ag count
O=c1cc(CN2CCCC2)c2ccccc2o1,i,nt,nt,i,nt,nt,nt,nt,nt
CCOC(=O)C1=CCN(S(=O)(=O)c2ccc(Br)cc2)C1c1ccc(F)cc1 (configuration not stated),i,nt,nt,i,nt,nt,nt,nt,nt
COc1ccc2c(c1)CC/C(=C\c1ccc(OC)c(Cn3cccn3)c1)C2=O,i,i,i,60,i,34,51,i,i
O=C(NC(=S)Nc1cccc(NC(=S)NC(=O)c2ccccc2)c1)c1ccccc1,i,nt,nt,i,nt,nt,nt,nt,nt
CN(C(=O)c1ccc(NC(=O)Cc2cccc(NC(=O)C3CCN(C(=O)CCc4ccccc4)CC3)c2)cc1)C1CC1,i,nt,nt,i,nt,nt,nt,nt,nt
CCOC(=O)[C@]12CCC=C1N(Cc1ccc3c(c1)OCO3)C(=O)[C@H](CC(=O)N1CCOCC1)C2,i,nt,nt,i,nt,nt,nt,nt,nt
CN(CC(=O)Nc1cccc(F)c1)C(=O)c1ccc(C2SCCS2)cc1,i,i,i,i,i,nt,nt,nt,nt
Cc1cc(=O)n2nc(N3CCC(C(=O)NCc4cccc(Br)c4)CC3)sc2n1,i,i,i,i,i,nt,nt,nt,nt
Cc1c(NC(=O)CSc2ccc(Cl)cc2)cccc1-c1nc2ncccc2o1,i,i,i,60,i,31,i,i,i
Cc1nc(SCC(=O)c2ccccc2)c(C#N)c(-c2ccco2)c1C(=O)NCc1ccco1,i,i,i,62,i,35,58,i,i
COc1ccccc1Nc1nnc(SCc2nnc(-c3cc(OC)c(OC)c(OC)c3)o2)s1,i,i,i,58,i,25,i,i,i
CCC(C)C(NC(=O)C1CCC(=O)N1C(=O)OCc1ccccc1)C(=O)NC(Cc1ccccc1)C(N)=O (configuration not stated),i,i,i,i,i,nt,nt,nt,nt
c1ccc(N(c2ccccc2)c2nc(-n3ccnc3)nc(-n3ccnc3)n2)cc1,i,i,i,104,i,56,96,27,43
COc1ccc(-c2cc(C(=O)N(C)CC(=O)Nc3cccc(F)c3)c3ccccc3n2)cc1OC,i,nt,nt,76,nt,44,61,i,i
CCN(CC)S(=O)(=O)c1ccc(S(=O)(=O)N(CC(=O)Nc2ccccc2)Cc2ccco2)cc1,i,i,i,62,i,31,53,i,i
Cc1cccc(NC(=O)CNC(=O)[C@H]2O[C@@H](n3cnc4c(N)ncnc43)[C@H](O)[C@@H]2O)c1C,i,nt,nt,i,nt,nt,nt,nt,nt
NC(Cc1ccc(Cl)cc1)c1csc(Nc2cc(Oc3ccccc3)ncn2)n1 (configuration not stated),i,nt,nt,i,nt,nt,nt,nt,nt
COc1ccc(N(C)S(=O)(=O)c2cccc(C(=O)Nc3ccc(-n4cnnn4)cc3)c2)cc1,i,i,i,75,i,47,52,13,i
COc1ccc2ccccc2c1/C=N/NC(=O)c1nnn(-c2nonc2N)c1CN(C)C,i,i,i,i,i,nt,nt,nt,nt
C=CCn1c(=O)/c(=C/c2ccc(Cl)cc2)s/c1=C(/C#N)c1nnc2n1CCCCC2,i,i,i,50,i,27,i,i,i
C#CCNC(=O)C[C@H]1C[C@@]2(C(=O)OC)C(=C[C@H](C(C)(C)C)O[C@@H]2C)N(CCc2ccc(OC)c(OC)c2)C1=O,i,nt,nt,i,nt,nt,nt,nt,nt
Cc1cccc(C(=O)NN2C(=O)C3C(c4ccccc4)C=CC(c4ccccc4)C3C2=O)c1 (configuration not stated),i,i,i,92,i,54,60,14,i
CCOc1cc(C(=S)N2CCOCC2)ccc1OC(=O)c1ccccc1,i,i,i,i,i,nt,nt,nt,nt
COc1cc(NC(=O)c2cccc3c(-c4cccnc4)coc23)cc(OC)c1OC,i,nt,nt,76.4,nt,28.8,58.8,16.3,i
O=C(/C=C/c1ccc([N+](=O)[O-])cc1)NCc1cccnc1,i,i,i,i,i,nt,nt,nt,nt
SMILES,TAAR1 agonist,OXTR potentiator,OXTR ag,TAAR1 antag,V1aR counter,nonsel antag count,TAAR1 ant conf,Ga16 ag counter,TAAR1 ag count
O=C(O)CCNC(=O)CCCn1nnc2ccccc2c1=O,i,i,i,i,i,nt,nt,nt,nt
CCNC(=O)c1ccccc1NC(=O)c1cccc(S(=O)(=O)N2CCC(C)CC2)c1,i,i,i,59,i,33,i,i,i
CN(C)CCOC(=O)c1ccc2c(c1)S(=O)(=O)c1ccccc1C2=O,i,i,i,i,i,nt,nt,nt,nt
O=C(Cc1c[nH]c2ccccc12)Nc1ccc(Nc2cccnc2)c(-c2cccc(Cl)c2)c1,i,nt,nt,72,nt,29,i,i,i
Cc1ccc(C(=O)Nc2cccc(C(F)(F)F)c2)cc1Nc1ncnc2nc[nH]c12,i,i,i,52,i,32,i,i,i
O=C(CCn1c(=O)oc2ccccc21)N(Cc1ccccc1)c1ccccc1,i,i,i,69.5,i,23.3,49.8,i,i
CCCc1cc(=O)oc2cc(OCC(=O)NCCc3c[nH]c4ccc(OC)cc34)ccc12,i,i,i,60,i,30,i,i,i
O=C(COC(=O)C1CCC1)Nc1ccc(Cl)cn1,i,i,i,i,i,nt,nt,nt,nt
CCC1CN(C(=O)N2CCC(C(=O)NCc3ccccc3OC)CC2)c2cc(C)ccc2O1 (configuration not stated),i,i,i,54,i,29,i,i,i
Cc1ccccc1C(C(=O)NCc1ccccc1)N(Cc1ccco1)C(=O)c1ccccn1 (configuration not stated),i,i,i,50.0,i,27.3,i,i,i
COc1ccc(CCNC(C)=O)cc1,i,i,i,i,i,nt,nt,nt,nt
COc1ccccc1C(=O)N/C(=C\c1cn(S(=O)(=O)N(C)C)c2ccccc12)C(=O)N1CCCC1,i,i,i,i,i,nt,nt,nt,nt
O=C(c1cc(-c2cccs2)nn1-c1ccccc1)N1CCN(S(=O)(=O)c2ccccc2)CC1,i,i,i,67.7,i,30.0,51.7,i,i
O=C(CNc1cc(S(=O)(=O)N2CCCC2)ccc1OCC(F)(F)F)Nc1cccc(C(F)(F)F)c1,i,i,i,i,i,nt,nt,nt,nt
CN(CCOc1ccc(Cl)cc1)C(=O)c1cc(S(=O)(=O)N2CCOCC2)ccc1N1CCCC1,i,i,i,67,i,i,i,i,i
S=C(NCCc1ccccc1)N1CCOCC1,i,i,i,i,i,nt,nt,nt,nt
